Data on eight compounds can be found in PubChem BioAssay.

A short description of assay [1]: inhibitors of TNFa-induced NFkB p65 translocation, primary screen, imaging, HUVEC, MLSMR starter and 10KST1 sets (AID 438;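 active means inhibition above 20% together with a positive visual image hit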;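 further: compound added about 3h40 before a 20 min TNFalpha stimulation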;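 on inhibition: signal is the nuclear over cytoplasmic p65 intensity ratio per well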). The following applies: HUVEC TNFa-induced p65 nuclear translocation; cell count: measured here: nuclei count (cytotoxicity indicator), at 2.08 µM; inhibition: at 2 µM, stronger effect = higher value, 0% TNFa-plus-vehicle, 100% no-TNFa wells.
Assay [2] can be described thus: endothelial E-selectin expression blockers – imaging, HUVEC, immunofluorescence, MLSMR starter and 10KST1 sets, primary screen (AID 487;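 active means visually confirmed hit in the image check and inhibition above 20%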;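 on inhibition: signal is fraction of cell area covered by stained E-selectin grains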;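 on nuclei count: 100% = median nuclei count of all wells on the same plate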). The note with it: HUVEC TNFalpha-induced E-selectin immunofluorescence imaging, at 2 µM; inhibition: stronger effect = higher value; nuclei count: measured here: cell number, toxicity.
The nature of assay [3]: Primary imaging screen for DUSP6 inhibitors that restore phospho-Erk in transfected HeLa cells, chemical complementation (AID 609;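 active means compounds giving at least 50% inhibition in the cell-based MKP-3 phosphatase rescue imaging test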;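 on inhibition: phospho-Erk level distribution per well compared with pooled transfected vehicle control wells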). The note with it: HeLa MKP-3 transfected, phospho-Erk imaging KS statistic, at 10 µM, cells stimulated with TPA for 15 min.
Assay [4] addresses Dual specificity protein phosphatase 6 (Homo sapiens) (UniProt Q16828). The description is as above. The note with it: HeLa MKP-3 transfected, phospho-Erk imaging KS statistic; at 10 µM; stronger effect = higher value; cells stimulated with TPA for 15 min.
Assay [5] concerns the target Voltage-gated potassium channel subunit beta-2 (Rattus norvegicus) (UniProt P62483). Briefly: inhibitors of rat Kvbeta2 reductase activity – biochemical, NADPH fluorescence, primary screen (AID 622).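 Further: slope of raw intensity against log time taken from 70 to 1610 s.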 The following applies: recombinant KvBeta, 4-cyanobenzaldehyde reduction, at 10 µM, stronger effect = higher value.
The target is the same in assay [6]. In words: enhancers of rat Kvbeta2 NADPH turnover – biochemical, NADPH fluorescence, primary screen (AID 623;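 active means NADPH fluorescence slope more negative than the mean of all samples by about 3 SD, 99.7% confidence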;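 further: fluorescence intensity change per second fitted from 20 to 320 s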). The note with it: Recombinant KvBeta, NADPH fluorescence decrease slope, 10 min; at 10 µM; stronger effect = lower value.
The target in assay [7] is Muscarinic acetylcholine receptor M4 (Homo sapiens) (UniProt P08173). In words: M4-linked GIRK flux change, two-sided – cell-based, HEK293 M4/GIRK, thallium flux, BTC-AM, M4 allosteric agonist project, primary screen (AID 625;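 active means fluorescence slope after compound addition differing from the mean of all tested samples at 99.7% confidence, mostly higher but some lower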;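 further: thallium influx through GIRK channels coupled to M4 in HEK293 cells with BTC-AM dye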). The note with it: at 10 µM, actives lie on both sides. The method in brief: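 Assay system: HEK293 cells with M4 receptor and GIRK channels / Controls: carbachol and DMSO controls / Schedule: 1 h dye loading, 2 min kinetic read / Technique: kinetic fluorescence with BTC-AM dye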
Sequence of Muscarinic acetylcholine receptor M4 (Homo sapiens) (P08173 whole entry, looked up): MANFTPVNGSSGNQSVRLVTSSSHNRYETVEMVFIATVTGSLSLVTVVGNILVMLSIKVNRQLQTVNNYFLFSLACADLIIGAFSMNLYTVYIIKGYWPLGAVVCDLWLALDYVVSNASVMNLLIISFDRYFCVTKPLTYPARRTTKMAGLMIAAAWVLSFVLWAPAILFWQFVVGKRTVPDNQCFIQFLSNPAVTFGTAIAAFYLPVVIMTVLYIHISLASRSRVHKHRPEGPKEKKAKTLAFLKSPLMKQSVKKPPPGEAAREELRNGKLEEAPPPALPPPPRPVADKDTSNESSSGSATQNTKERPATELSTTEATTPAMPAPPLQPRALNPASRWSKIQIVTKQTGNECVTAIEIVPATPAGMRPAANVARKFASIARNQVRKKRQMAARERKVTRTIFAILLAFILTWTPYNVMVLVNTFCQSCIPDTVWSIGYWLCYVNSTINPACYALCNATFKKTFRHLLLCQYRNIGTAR

Assay [8] can be described thus: inhibitors of larval lipid processing in zebrafish, primary screen, whole organism, PED6 fluorescence, gall bladder and intestine (AID 686;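 active means a full or partial loss of lipid-probe fluorescence in the fish gall bladder, intestine or both, judged by eye; inactive means no fluorescence loss, or compound toxic to the fish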;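 further: larvae 5 to 7 days old with five fish per well; signal comes from phospholipase A2 cleavage of quenched PED6 carried via bile; overnight exposure to compound and PED6 before scoring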). The note with it: Zebrafish larvae PED6 lipid processing, fluorescence scoring; screened at 20 µM (by protocol). The method, boiled down:
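Doses: 20 µM single dose. Test system: live zebrafish larvae aged 5-7 days, whole organism. Quantity: five larvae per well. Measured by: By-eye fluorescence microscopy. Reagent: ingested quenched lipid PED6 at 100 nM. Read-out: visual per-well fluorescence inhibition score. Times: overnight exposure of larvae to compound plus PED6.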

A short description of assay [9]: loss of swimming-algae plug formation – whole organism, Chlamydomonas reinhardtii, WT vs cilia-less mutant, absorbance, 96-well, primary screen (AID 463189;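 active means inhibition at or above 50% relative to wild type and mutant plate controls; inactive means inhibition below 50%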;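 further: 0% = wild type cc124 cells in DMSO and 100% = ciliumless bld1 mutant cells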). The following applies: Chlamydomonas reinhardtii gravitaxis, OD600 absorbance, 2 days; at 10 µM; stronger effect = higher value.
In assay [10] the target is Alpha-2C adrenergic receptor (Homo sapiens) (UniProt P18825). In words: compounds altering alpha2C-coupled GIRK flux – cell-based, HEK293 alpha2C/GIRK1/2, thallium flux, primary screen (AID 624;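 active means fluorescence slope after compound addition differing from the mean of all screened samples at 99.7% confidence, in either direction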;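 further: slope of fluorescence ratio to pre-addition baseline per second over 15 to 24 s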). The note with it: thallium flux BTC fluorescence, at 10 µM, actives lie on both sides.
Sequence of Alpha-2C adrenergic receptor (Homo sapiens) (P18825 whole entry, looked up): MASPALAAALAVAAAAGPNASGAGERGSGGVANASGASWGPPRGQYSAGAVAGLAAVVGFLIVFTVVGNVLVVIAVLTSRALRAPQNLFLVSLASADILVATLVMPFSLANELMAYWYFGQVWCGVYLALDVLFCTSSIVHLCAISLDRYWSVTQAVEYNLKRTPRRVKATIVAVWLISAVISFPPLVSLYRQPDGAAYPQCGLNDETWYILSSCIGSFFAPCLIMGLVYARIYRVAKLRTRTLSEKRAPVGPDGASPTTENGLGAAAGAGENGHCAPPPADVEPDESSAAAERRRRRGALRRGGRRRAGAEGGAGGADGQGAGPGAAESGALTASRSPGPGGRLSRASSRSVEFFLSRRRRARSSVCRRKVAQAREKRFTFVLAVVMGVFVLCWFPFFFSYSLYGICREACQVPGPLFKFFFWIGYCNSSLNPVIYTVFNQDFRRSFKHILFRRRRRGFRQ
Where [11] appears, read: measured here: cell density z-score.
Where [12] appears, read: measured here: nuclear c-Myc green intensity z-score.
The mark [13] stands for this setting: measured here: nuclear pErk red intensity z-score, stronger effect = higher value.

Active and inactive are the calls of the source.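 How the source made its calls, unless noted: active means fluorescence slope higher than the sample average by over 3 SD (cut at about -0.22 in these data, passing the limit was not always enough); inactive means the rest.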

Sequence of Voltage-gated potassium channel subunit beta-2 (Rattus norvegicus) (P62483 whole entry, looked up): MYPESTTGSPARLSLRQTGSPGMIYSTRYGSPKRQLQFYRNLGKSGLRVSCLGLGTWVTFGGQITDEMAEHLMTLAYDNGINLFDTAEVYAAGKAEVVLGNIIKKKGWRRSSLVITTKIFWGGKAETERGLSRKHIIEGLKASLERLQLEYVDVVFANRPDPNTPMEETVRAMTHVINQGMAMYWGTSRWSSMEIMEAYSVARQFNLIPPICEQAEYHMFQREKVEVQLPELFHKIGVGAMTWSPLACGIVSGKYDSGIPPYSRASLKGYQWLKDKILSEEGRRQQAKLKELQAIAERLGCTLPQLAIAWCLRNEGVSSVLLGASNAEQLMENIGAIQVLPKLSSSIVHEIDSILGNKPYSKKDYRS
Sequence of Dual specificity protein phosphatase 6 (Homo sapiens) (Q16828 whole entry, looked up): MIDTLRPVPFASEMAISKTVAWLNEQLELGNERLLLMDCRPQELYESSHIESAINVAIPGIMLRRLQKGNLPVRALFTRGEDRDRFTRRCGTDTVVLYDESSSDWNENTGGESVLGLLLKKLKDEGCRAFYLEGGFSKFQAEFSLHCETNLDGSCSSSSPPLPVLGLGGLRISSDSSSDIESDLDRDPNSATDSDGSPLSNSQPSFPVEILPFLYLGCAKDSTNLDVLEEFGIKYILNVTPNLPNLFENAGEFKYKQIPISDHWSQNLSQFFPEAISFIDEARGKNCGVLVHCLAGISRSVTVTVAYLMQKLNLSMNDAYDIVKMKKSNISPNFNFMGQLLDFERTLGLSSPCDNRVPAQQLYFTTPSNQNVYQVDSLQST

With `Cc1ccc(-c2nnc(OCCN3CCOCC3)c3ccccc23)cc1`, the cell count in assay [1] worked out at 453. For the same compound, the inhibition (in general, the change of the read-out against control, counted positive when it falls) in [1] is 0.4% (inactive); in assay [2] it was -85.1% (inactive); in assay [4], 4.37% (inactive); in [9], 30.5% (inactive). Besides, the nuclei count in assay [2] was found to be 167%. Further, the z-score is 1.01 in assay [3] (setting [11]), -0.803 in assay [3] (setting [12]) and -0.0262 in assay [3] (setting [13]). The results for the fluorescence slope in assay [5] and in assay [7] were -0.463 (inactive) and 0.00559 (inactive), respectively. Further, the NADPH fluorescence slope in assay [6] is -2.6e-05 (inactive). The result in assay [8] was inactive.

As to `CC1(C)CC(=O)C2=C(C1)OC(N)=C(C#N)[C@@]21C(=O)N(CC(N)=O)c2ccccc21`, the cell count in [1] was 375. Also, the inhibition is -8% (inactive) in [1], -63.6% (inactive) in [2], -3.95% (inactive) in assay [4] and -3.87% (inactive) in assay [9]. In assay [2], this compound had a nuclei count of 114%. In addition, the z-score is 0.0987 in assay [3] (setting [11]), 0.575 in [3] (setting [12]) and -0.037 in assay [3] (setting [13]). Moreover, the results for the fluorescence slope in [5] and in assay [7] were -0.464 (inactive) and 0.00604 (inactive), respectively. Moreover, the NADPH fluorescence slope in assay [6] is -2e-05 (inactive). Moreover, the compound was called inactive in [8].

With `CC1CN(C2CCN(C(=O)c3ccccc3)CC2)CC(C)O1` (stereo not drawn), the cell count in assay [1] came out at 391. In addition, the inhibition in assay [1] is -25.6% (inactive); in assay [4] it was -0.159% (inactive); in [9] it was 4.48% (inactive). In [2], this compound came in with a nuclei count of 174%. Further, the z-score in assay [3] (setting [11]) was 1.48; in assay [3] (setting [12]), -0.00638; in [3] (setting [13]) it was -0.737. The fluorescence slope in assay [5] is -0.395 (inactive). For the same compound, the NADPH fluorescence slope in assay [6] is -3.8e-05 (inactive). Besides, in [10], the slope was 0.00679 (inactive). Besides, the compound was called inactive in [8].

Consider `Cn1c(N2CCOCC2)nc2c1c(=O)n(Cc1ccc(Cl)cc1)c(=O)n2C`, for which the cell count in assay [1] amounted to 644. Moreover, the inhibition in assay [1] is 12.1% (inactive); in [2], -31.1% (inactive); in assay [4], -2.09% (inactive); in assay [9], -7.86% (inactive). Besides, the nuclei count in assay [2] is 101%. In addition, the z-score in [3] (setting [11]) is 0.134; in assay [3] (setting [12]), 0.368; in [3] (setting [13]), 0.486. Also, the fluorescence slope is -0.446 (inactive) in [5] and 0.00452 (inactive) in [7]. In addition, the NADPH fluorescence slope in assay [6] is -3.4e-05 (inactive). In addition, the compound was classed as inactive in [8].

Turning to `CCCCCCn1c(SCCN2CCOCC2)nc2c1c(=O)[nH]c(=O)n2C`, the cell count in assay [1] worked out at 534. The inhibition in assay [1] was -16.2% (inactive); in [2], -9.8% (inactive); in assay [4] it was 13.4% (inactive); in [9], 27.5% (inactive). In assay [2], this compound showed a nuclei count of 139%. Besides, the z-score in [3] (setting [11]) was 0.497; in assay [3] (setting [12]), 0.889; in [3] (setting [13]), 0.83. Further, the fluorescence slope in assay [5] was -0.409 (inactive); in assay [7], 0.00545 (inactive). In addition, in assay [6], the NADPH fluorescence slope is -4.3e-05 (inactive). Also, the compound was classed as inactive in [8].

With `O=C1C=C(NCCNc2c(F)c(F)c(CO)c(F)c2F)CCC1`, the cell count in [1] was determined as 504. In addition, the inhibition is -12.3% (inactive) in assay [1], -87.2% (inactive) in assay [2], 17.8% (inactive) in [4] and 32.9% (inactive) in assay [9]. For the same compound, the nuclei count in assay [2] turned out to be 105%. Also, the z-score in assay [3] (setting [11]) was 0.485; in assay [3] (setting [12]) it was -0.53; in assay [3] (setting [13]), -1.21. The fluorescence slope in assay [5] was -0.396 (inactive); in assay [7], 0.00657 (inactive). For the same compound, the NADPH fluorescence slope in [6] is -1.8e-05 (inactive). The result in assay [8] was inactive.

As for `COC(=O)C(NC(C)=O)(Nc1nc2c(s1)CCCC2)C(F)(F)F` (stereo not drawn), in assay [1], the cell count was found to be 370. The inhibition in assay [1] is -7.5% (inactive); in assay [2] it was -63.7% (inactive); in [4], 5.42% (inactive); in assay [9] it was -6.09% (inactive). This compound also gave a nuclei count in assay [2] of 193%. The z-score in assay [3] (setting [11]) is 1.49; in assay [3] (setting [12]), 0.382; in assay [3] (setting [13]), -1.06. The results for the fluorescence slope in [5] and in assay [7] were -0.414 (inactive) and 0.00554 (inactive), respectively. For the same compound, in assay [6], the NADPH fluorescence slope is -0.000114 (inactive). Moreover, in [8], the compound was called inactive.

With `CCOC(=O)c1c(C)[nH]c(/C(C)=N/O)c1C`, the cell count in [1] was found to be 668. In addition, the inhibition in [1] was -10.2% (inactive); in [2], -400% (inactive); in assay [4], 1.12% (inactive); in [9], 87.2% (active). Also, in assay [2], the nuclei count stood at 161%. The z-score in assay [3] (setting [11]) was -0.0773; in [3] (setting [12]), -1.42; in [3] (setting [13]), -0.664. The results for the fluorescence slope in assay [5] and in assay [7] were -0.526 (inactive) and 0.00562 (inactive), respectively. Also, in assay [6], the NADPH fluorescence slope was -3.4e-05 (inactive). In addition, the compound was called inactive in assay [8].
